Data reported in ChEMBL document CHEMBL3580644, “Synthesis of piperlongumine analogues and discovery of nuclear factor erythroid 2-related factor 2 (Nrf2) activators as potential neuroprotective agents” (J Med Chem, 2015).
Calls of active or inactive are those of the source. No cut-off for these calls is given here.

Experiments:
PC-12 [1] = experiment: Induction of antioxidant genes expression in rat PC12 cells assessed as increase in Trx1 mRNA level at 20 uM incubated for 12 hrs by qRT-PCR method; assay type: functional, cell-based
In short: (§1)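 PC12 cells, 1×10^6 per 60-mm dish, 1 day, then 20 μM compound for 0, 3, 6 and 12 h; total RNA isolated, quantified by 260/280 absorbance; mRNA by real-time RT-PCR normalized to GAPDH; mean ± SD of three independent experiments versus 0 h.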

PC-12 [2] = experiment: Induction of antioxidant genes expression in rat PC12 cells assessed as increase in TrxR1 activity at 10 and 20 uM incubated for 20 hrs by TRFS-green dye based fluorescent microscopy; assay type: functional, cell-based
In short: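 PC12 cells 2×10^5/well, 24 h, then compound 20 h; TRFS-green added to 10 μM final and incubated 4 h at 37 °C in the dark; green fluorescence intensity imaged by fluorescence microscopy as relative cellular TrxR activity.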

PC-12 [3] = experiment: Induction of antioxidant genes expression in rat PC12 cells assessed as increase in Trx1 mRNA level at 20 uM incubated for 6 hrs by qRT-PCR method; assay type: functional, cell-based; in short: as §1
[4] = target: T1, Nuclear factor erythroid 2-related factor 2 (Rattus norvegicus) (UniProt O54968); experiment: Induction of Nrf2-mediated antioxidant genes expression in rat PC12 cells assessed as increase in TrxR1 protein expression at 10 and 20 uM incubated for 20 hrs by Western blotting method; assay type: cell-based; details: PC-12
T1 sequence (whole entry): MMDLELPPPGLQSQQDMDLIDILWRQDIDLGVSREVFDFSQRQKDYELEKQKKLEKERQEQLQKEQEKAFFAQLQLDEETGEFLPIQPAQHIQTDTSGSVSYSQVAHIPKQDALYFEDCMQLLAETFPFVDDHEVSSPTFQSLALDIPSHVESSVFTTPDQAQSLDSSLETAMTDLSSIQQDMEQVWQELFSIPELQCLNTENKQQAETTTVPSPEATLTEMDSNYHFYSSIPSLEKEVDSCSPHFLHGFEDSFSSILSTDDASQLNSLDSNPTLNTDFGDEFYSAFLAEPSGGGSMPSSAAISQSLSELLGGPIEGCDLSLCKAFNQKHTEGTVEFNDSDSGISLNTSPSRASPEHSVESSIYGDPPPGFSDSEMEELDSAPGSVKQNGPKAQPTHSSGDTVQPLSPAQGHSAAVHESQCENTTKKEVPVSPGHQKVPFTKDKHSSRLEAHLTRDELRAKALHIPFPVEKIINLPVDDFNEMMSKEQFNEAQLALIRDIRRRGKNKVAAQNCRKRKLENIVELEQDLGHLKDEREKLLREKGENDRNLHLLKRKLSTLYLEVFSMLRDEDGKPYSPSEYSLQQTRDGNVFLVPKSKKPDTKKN

PC-12 [5] = experiment: Cytoprotection activity against 6-OHDA-induced cytotoxicity in rat PC12 cells assessed as cell viability at 10 and 20 uM pre-incubated for 24 hrs before 6-OHDA exposure for 12 hrs in presence of shNrf2 by MTT assay; assay type: functional, cell-based
[6] = Antioxidant activity assessed as ABTS radical scavenging activity at 20 uM incubated for 30 mins by spectrophotometry; assay type: physicochemical; details: 0.5 h
[7] = Cytoprotection activity against H2O2-induced cytotoxicity in rat PC12 cells assessed as increase in cell viability at 20 uM pre-incubated for 24 hrs before H2O2 exposure for 12 hrs by MTT assay; assay type: functional, PC-12
PC-12 [8] = experiment: Induction of antioxidant genes expression in rat PC12 cells assessed as increase in HO1 mRNA level at 20 uM incubated for 6 hrs by qRT-PCR method; assay type: functional, cell-based; in short: as §1
PC-12 [9] = experiment: Cytoprotection activity against 6-OHDA-induced oxidative stress in rat PC12 cells assessed as reduction in ROS generation at 10 and 20 uM pre-incubated for 24 hrs before 6-OHDA exposure for 5 hrs by DCFH-DA dye based fluorescent microscopy; assay type: functional, cell-based
PC-12 [10] = experiment: Induction of antioxidant genes expression in rat PC12 cells assessed as increase in NQO1 mRNA level at 20 uM incubated for 6 hrs by qRT-PCR method; assay type: functional, cell-based; in short: as §1
PC-12 [11] = experiment: Induction of antioxidant genes expression in rat PC12 cells assessed as increase in TrxR1 mRNA level at 20 uM incubated for 12 hrs by qRT-PCR method; assay type: functional, cell-based; in short: as §1
PC-12 [12] = experiment: Cytoprotection activity against 6-OHDA-induced apoptosis in rat PC12 cells assessed as reduction in apoptotic nuclei levels at 10 and 20 uM pre-incubated for 24 hrs before 6-OHDA exposure for 5 hrs by Hoechst 33342 staining based fluorescent microscopy; assay type: functional, cell-based
In short: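 PC12 cells seeded 2×10^5/well, grown 1 day, pretreated with compound 24 h, then medium replaced with fresh medium containing 200 μM 6-OHDA or 500 μM H2O2 for 5 h; Hoechst 33342 added at 5 μg/mL final; condensed, brightly fluorescent nuclei counted as apoptotic under fluorescence microscopy.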

[13] = target: T1, Nuclear factor erythroid 2-related factor 2 (Rattus norvegicus); experiment: Induction of Nrf2-mediated antioxidant genes expression in rat PC12 cells assessed as increase in NQO1 protein expression at 10 and 20 uM incubated for 20 hrs by Western blotting method; assay type: cell-based; details: PC-12
PC-12 [14] = experiment: Cytoprotection activity against H2O2-induced oxidative stress in rat PC12 cells assessed as NQO1 activity at pre-incubated for 24 hrs before H2O2 exposure for 12 hrs by DCPIP dye reduction based spectrophotometry; assay type: functional, cell-based
In short: (§2)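 NQO1: PC12 lysate in RIPA buffer, 5 μg protein into 20 mM Tris-HCl pH 7.4, 200 μM NADH, 40 μM DCPIP; A600 decrease read every 8 s for 2 min at room temperature ± 20 μM dicoumarol; dicoumarol-inhibitable rate used, expressed as % of DMSO control. Cells pretreated 24 h; stress lines then 500 μM H2O2 or 200 μM 6-OHDA 12 h.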

PC-12 [15] = experiment: Induction of antioxidant defense system in rat PC12 cells assessed as increase in NQO1 activity level incubated for 24 hrs by DCPIP dye reduction based spectrophotometry; assay type: functional, cell-based; in short: as §2
[16] = target: T1, Nuclear factor erythroid 2-related factor 2 (Rattus norvegicus); experiment: Induction of Nrf2-mediated antioxidant genes expression in rat PC12 cells assessed as increase in HO1 protein expression at 10 and 20 uM incubated for 20 hrs by Western blotting method; assay type: cell-based; details: PC-12
PC-12 [17] = experiment: Reduction in cytosolic Nrf2 protein level in rat PC12 cells at 20 uM incubated for 2 to 8 hrs by Western blotting method; assay type: functional, cell-based
In short: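 Seeded at 1×10^6 cells per 60-mm dish for 24 h, PC12 cells were treated with 20 μM compound for 0, 2, 4 and 8 h. Whole-cell, cytosolic and nuclear protein extracts were then prepared and Nrf2 probed by Western blot.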

In the case of `COc1ccc(/C=C/C(=O)N2CCCC2=O)cc1`, the Activity (PC-12 [1]) is reported as “Active”, the Activity (PC-12 [2]) is reported as “Active” and the Activity (PC-12 [3]) is reported as “Active”. For the same compound, the Activity [4] was “Active”, the Activity (PC-12 [5]) was “inactive” and the Activity [6] was “Not Active”. The Activity [7] was 80%, the Activity (PC-12 [8]) was “Active” and the Activity (PC-12 [9]) was “Dose-dependent effect”. For the same compound, the Activity (PC-12 [10]) was “Active”, the Activity (PC-12 [11]) was “Active” and the Activity (PC-12 [12]) was “Active”. For the same compound, the Activity [13] was “Active”, the Activity (PC-12 [14]) was “Active” and the Activity (PC-12 [15]) was “Active”. The Activity [16] was “Active” and the Activity (PC-12 [17]) was “Active”.
With `COc1cc(/C=C/C(=O)N2CCCCC2=O)cc(OC)c1OC` the Activity (PC-12 [1]) was “Active”, the Activity (PC-12 [2]) was “Active” and the Activity (PC-12 [3]) was “Active”. The Activity [4] was “Active”, the Activity (PC-12 [5]) was “inactive” and the Activity [6] was “Not Active”. The Activity [7] was 75%, the Activity (PC-12 [8]) was “Active” and the Activity (PC-12 [9]) was “Dose-dependent effect”. The Activity (PC-12 [10]) was “Active”, the Activity (PC-12 [11]) was “Active” and the Activity (PC-12 [12]) was “Active”. The Activity [13] was “Active”, the Activity (PC-12 [14]) was “Active” and the Activity (PC-12 [15]) was “Active”. For the same compound, the Activity [16] was “Active” and the Activity (PC-12 [17]) was “Active”.
